The nature of series [1]: Partition coefficient (x10-4) across dioleoylphosphatidylcholine bilayer in presence of cholesterol. The format is ADME. Particulars: lipid bilayer/electrolyte. Put shortly:
(§1)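 Lipid/electrolyte partition coefficient measured with ADIFAB (0.2 μM) in 1 M NaCl, 10 mM Hepes, pH 7.0 at 25 ± 1°C. Extruded vesicles at ≈100 μM phospholipid; total fatty acid raised stepwise over 3–30 μM, 3–5 min equilibration per step. Emission read at 432 and 505 nm (excitation 386 nm), corrected for cuvette binding. Kp from free vs total FA and Vm/Va; triplicate, averaged over concentrations.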

Series [2] in a line: Effect on gramicidin channel 13 activity. The method, boiled down: (§2)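 Planar bilayers of DC18:1PC (20 mg/ml in n-decane) across a ≈1.6 mm hole in a Teflon partition, in 1 M NaCl, 10 mM Hepes, pH 7.0. Opposite-helix-sense gA analogue pairs, gA(13) and AgA(15). Fatty acid added to both sides from ethanolic stock with NaOH and BHT, stirred 5 min, equilibrated 10 min. Single-channel currents and lifetimes recorded before and after addition. Where stated, cholesterol:DC18:1PC molar ratio 1:1.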

Series [3] can be described thus: Partition coefficient (x10-4) across dieicosenoyl-phosphatidylcholine bilayer. In kind it is ADME. Conditions: lipid bilayer/electrolyte. Put shortly: as §1
A short description of series [4]: Activity at gramicidin channel 13 assessed as increase in single channel current at 10 uM. Put shortly:
as §2

Series [5] can be described thus: Activity at gramicidin channel 13 assessed as increase in single channel current. The method, boiled down: as §2
The nature of series [6]: Partition coefficient (x10-4) across dioleoylphosphatidylcholine bilayer. The format is ADME. Particulars: lipid bilayer/electrolyte. The method, boiled down: as §1
Series [7] can be described thus: Activity at gramicidin A negative channel 15 assessed as increase in single channel current. The method, boiled down:
as §2

Series [8] can be described thus: Activity at gramicidin channel 13 assessed as increase in single channel current at 10 uM in presence of cholesterol. The method, boiled down:
as §2

Activity calls are given as the source filed them. The calls are words filed in the database; no cut-off is given here.

`CC/C=C\C/C=C\C/C=C\C/C=C\C/C=C\C/C=C\CCC(=O)O` [DOCONEXENT]: the figures for the Partition coefficient in series [1], in series [3] and in series [6] were 19, 20 and 20, respectively. Also, the outcome in series [2], in series [5] and in series [7] was Active. Further, the Activity in series [4] stood at 15%; in series [8], 65%.

On to `CCCCCCCC/C=C\CCCCCCCC(=O)O` [OLEIC ACID], for which the outcome in series [2], in series [5] and in series [7] was inactive. In addition, the Partition coefficient was 246 in series [3] and 254 in series [6]. Besides, the Activity in series [4] worked out at 5%; in series [8], 15%.

These data come from ChEMBL document CHEMBL1142229, “Docosahexaenoic acid alters bilayer elastic properties” (Proc Natl Acad Sci U S A, 2007).
